Data taken from ChEMBL document CHEMBL4038317, “Discovery of a Benzamide Derivative That Protects Pancreatic β-Cells against Endoplasmic Reticulum Stress” (J Med Chem, 2017).
The source made the active and inactive calls. The rule behind the calls is not given here.

Tests used:
INS1 [1] = experiment: Protection against tunicamycin ER stress-induced suppression of INS1 mRNA expression in rat INS-1 cells up to 1 uM after 24 hrs by qRT-PCR analysis; type: functional, cell-based
Procedure, shortened: (§1)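 INS-1 cells were exposed to tunicamycin 0.1 μg/mL with compound or DMSO for 24 h. INS1, INS2, PDX1 and MafA mRNA were measured by qRT-PCR and normalized to cyclophilin A by the comparative Ct method. Triplicate wells, 3 independent experiments.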

INS1 [2] = experiment: Protection against tunicamycin ER stress-induced suppression of glucose-stimulated insulin secretion in rat INS-1 cells after 24 hrs by ELISA; type: functional, cell-based
Procedure, shortened: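 INS-1 cells were given tunicamycin 0.1 μg/mL and compound for 24 h, preincubated 1 h in KRBH (pH 7.4, 2% BSA) with 2.5 mM glucose, then given 1 h at low or high glucose. Secreted insulin was measured by ELISA and corrected for total protein (Bradford). Triplicate wells, three independent experiments.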

INS1 [3] = experiment: Protection against tunicamycin ER stress-induced suppression of MafA mRNA expression in rat INS-1 cells up to 1 uM after 24 hrs by qRT-PCR analysis; type: functional, cell-based; procedure, shortened: as §1
INS1 [4] = experiment: Cytoprotective activity in rat INS-1 cells assessed as protection against tunicamycin-induced ER stress-mediated reduction reduction in cell viability up to 10 uM after 3 days by MTT assay; type: functional, cell-based
Procedure, shortened: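 INS-1 cells, 3×10^3 per well, were exposed to tunicamycin 0.1 μg/mL with compound for 72 h. MTT was added for 3 h at 37 °C, then crystal-dissolving solution for 4 h, and absorbance read at 570 nm. Triplicate wells, three independent experiments.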

Mus musculus = experiment: Antidiabetic activity in STZ-induced diabetic overnight fasted C57BL/6 mouse model assessed as blood glucose level at 5 mg/kg, ip administrated qd with streptozotocin for 5 days followed by compound administration alone for 2 more weeks measured at 30 mins post last dose relative to control; type: functional, organism-based
Procedure, shortened: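 Same STZ/compound i.p. regimen in male C57BL/6 mice, vehicle group as control. Intraperitoneal glucose tolerance test in overnight-fasted mice: glucose 2 g/kg i.p., blood glucose read at set times after the glucose load.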

[5] = target: T1, Eukaryotic translation initiation factor 2-alpha kinase 3 (Rattus norvegicus) (UniProt Q9Z1Z1); experiment: Inhibition of PERK activation in rat INS-1 cells assessed as suppression of tunicamycin-induced increase in ATF4 mRNA levels up to 10 uM after 8 hrs by qRT-PCR analysis; type: cell-based
T1 sequence (whole entry): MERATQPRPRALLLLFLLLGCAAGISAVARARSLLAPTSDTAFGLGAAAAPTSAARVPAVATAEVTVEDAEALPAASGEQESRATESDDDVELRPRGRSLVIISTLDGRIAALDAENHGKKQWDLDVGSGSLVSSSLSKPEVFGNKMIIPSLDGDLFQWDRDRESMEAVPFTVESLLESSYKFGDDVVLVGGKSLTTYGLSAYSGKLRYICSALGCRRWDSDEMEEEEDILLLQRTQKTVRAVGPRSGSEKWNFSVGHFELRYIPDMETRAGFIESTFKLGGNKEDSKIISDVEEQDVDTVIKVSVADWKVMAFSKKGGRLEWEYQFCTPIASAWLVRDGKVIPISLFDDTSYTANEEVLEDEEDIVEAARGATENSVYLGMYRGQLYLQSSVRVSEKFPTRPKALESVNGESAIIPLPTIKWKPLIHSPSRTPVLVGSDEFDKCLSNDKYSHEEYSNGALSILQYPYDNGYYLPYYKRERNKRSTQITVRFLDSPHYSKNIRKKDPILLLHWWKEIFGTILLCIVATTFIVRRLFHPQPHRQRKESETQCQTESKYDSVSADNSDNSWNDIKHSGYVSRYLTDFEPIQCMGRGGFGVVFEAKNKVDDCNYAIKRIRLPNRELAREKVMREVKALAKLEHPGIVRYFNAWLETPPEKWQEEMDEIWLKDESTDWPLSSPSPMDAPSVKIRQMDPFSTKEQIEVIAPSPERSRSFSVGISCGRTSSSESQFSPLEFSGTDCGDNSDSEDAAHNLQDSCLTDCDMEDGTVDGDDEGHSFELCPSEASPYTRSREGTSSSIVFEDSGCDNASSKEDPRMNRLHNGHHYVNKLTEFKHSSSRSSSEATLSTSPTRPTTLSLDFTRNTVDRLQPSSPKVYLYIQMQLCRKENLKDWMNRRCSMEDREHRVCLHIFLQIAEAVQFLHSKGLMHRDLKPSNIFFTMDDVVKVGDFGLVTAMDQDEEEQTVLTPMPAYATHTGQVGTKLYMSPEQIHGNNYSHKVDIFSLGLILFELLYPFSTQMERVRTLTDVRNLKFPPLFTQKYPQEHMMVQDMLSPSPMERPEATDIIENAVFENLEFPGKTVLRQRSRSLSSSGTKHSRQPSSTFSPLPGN
Procedure, shortened: (§2)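 INS-1 cells, 4×10^5 per well, were exposed to tunicamycin 0.1 μg/mL with compound or DMSO for 8 h. qRT-PCR for ATF4, CHOP, Bip, GRP94, or spliced XBP1 using splicing-specific primers. Values were normalized to cyclophilin A by ΔΔCt and given as fold over untreated control. Triplicate wells, 3 independent experiments.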

INS1 [6] = experiment: Effect on CHOP mRNA level in rat INS-1 cells up to 10 uM after 8 hrs by qRT-PCR analysis; type: ADME, cell-based; conditions: ins1, 8 h; procedure, shortened: as §2
Rattus norvegicus = species: Rattus norvegicus; experiment: Inhibition of IRE1alpha activation in rat INS-1 cells assessed as suppression of tunicamycin-induced increase in XBP1 mRNA levels up to 10 uM after 8 hrs by agarose gel electrophoresis method; type: cell-based
Procedure, shortened: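 INS-1 cells were exposed to tunicamycin 0.1 μg/mL with compound or DMSO for 8 h. Total XBP1 mRNA was amplified by RT-PCR, and the spliced and unspliced forms were separated electrophoretically.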

Beta-TC6 = experiment: Cytoprotective activity in mouse BetaTC6 cells assessed as protection against tunicamycin-induced ER stress-mediated reduction in cell viability after 3 days by CellTiter-Glo assay; type: functional, cell-based
Procedure, shortened: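 βTC6 cells, 3×10^3 per well, were exposed to tunicamycin 0.3 μg/mL with compound or DMSO for 72 h. Intracellular ATP was read by luminescence and expressed as fold of no-tunicamycin cells. Triplicate wells, three independent experiments.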

INS1 [7] = experiment: Cytoprotective activity against tunicamycin ER stress-induced apoptosis in rat INS-1 cells assessed as viable cells at 0.1 uM after 48 hrs by phase contrast microscopic analysis; type: functional, cell-based
Procedure, shortened: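 INS-1 cells were exposed to tunicamycin 0.1 μg/mL with compound (0.1 μM) or DMSO for 48 h. Live-cell phase-contrast images were taken at 10×; 3 independent experiments.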

Compound: O=C(NCc1ccc(C(F)(F)F)cc1)c1cccc(CN2CCCCC2)c1
- Activity (INS1 [1]): Active
- Activity (INS1 [2]): Active
- Activity (INS1 [3]): Active
- Activity (INS1 [4]): Active
- Activity (Mus musculus): Active
- inhibition [5]: Active
- Activity (INS1 [6]): Non-Toxic
- inhibition (Rattus norvegicus): Active
- Activity (Beta-TC6): Dose-dependent effect
- Activity (INS1 [7]): Active
